For four molecules, inhibition, half-life and MIC results are on record in ChEMBL document CHEMBL1151915, “Structure-activity relationship studies of small-molecule inhibitors of Wnt response” (Bioorg Med Chem Lett, 2009).

In brackets after ≈: the same amount, converted by molar mass. Activity calls are given as the source filed them.

For one series, the species on record is Danio rerio. The series is described as follows: Inhibition of fin regeneration in zebrafish. The series is classed as functional.
A short description of series [1]: Half life in mouse hepatocytes. The series is classed as ADME, cell-based, Liver, Hepatocyte. An outline of the steps:
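Cryopreserved murine CD1 hepatocytes (10^5 cells) incubated with 2 μM compound; reactions stopped at set time points with methanol; saline or buffer incubations served as controls.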

Series [2] can be described thus: Half life in mouse blood. The series is classed as ADME, tissue-based. An outline of the steps:
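Compound at 2 μM incubated in whole blood from C57BL/6 mice; incubation stopped at set time points by adding methanol; saline or buffer incubations run as controls.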

A short description of series [3]: Half life in mouse liver S9 fraction. The series is classed as ADME, subcellular.

Turning to `O=C(Nc1ccc(F)cc1F)c1ccc(N2C(=O)[C@@H]3[C@H](C2=O)[C@@H]2C=C[C@H]3C2)cc1`, the inhibition entry in the series filed under Danio rerio is “Active”.

`O=C(Nc1ccc(F)cc1)c1ccc(N2C(=O)[C@@H]3[C@H](C2=O)[C@@H]2C=C[C@H]3C2)cc1`: in series [1], the half-life (as a rule, how long it takes for the measured level to halve) is 60 min.

Consider `O=C(Nc1cccc2cccnc12)c1ccc(N2C(=O)[C@@H]3[C@H](C2=O)[C@@H]2C=C[C@H]3C2)cc1`, for which the half-life in series [1] is 20 min; in series [2] it was 60 min; in series [3] it was 20 min. Also, the minimum inhibitory concentration (MIC) – broadly, the smallest concentration in the dilution series that meets the test's criterion for growth inhibition – in the series listed under Danio rerio worked out at 0.5 µM (≈ 0.205 µg/mL).

In series [1], `COc1ccccc1NC(=O)c1ccc(N2C(=O)[C@@H]3[C@H](C2=O)[C@@H]2C=C[C@H]3C2)cc1` showed a half-life of 10 min.
